Sampled rows, rich in hits. Any-hit rate of the full collection: about 4.7%.
AHR act: activates the human aryl hydrocarbon receptor. hit rate 2.5% among 320,000. P35869. AHR-responsive luciferase reporter cells, luminescence. activation, % at 5 µM. AID 2796; in the data active = activation above about 47%;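 also: 0% = vehicle wells and 100% = reference agonist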
Target sequence (P35869 whole entry, looked up): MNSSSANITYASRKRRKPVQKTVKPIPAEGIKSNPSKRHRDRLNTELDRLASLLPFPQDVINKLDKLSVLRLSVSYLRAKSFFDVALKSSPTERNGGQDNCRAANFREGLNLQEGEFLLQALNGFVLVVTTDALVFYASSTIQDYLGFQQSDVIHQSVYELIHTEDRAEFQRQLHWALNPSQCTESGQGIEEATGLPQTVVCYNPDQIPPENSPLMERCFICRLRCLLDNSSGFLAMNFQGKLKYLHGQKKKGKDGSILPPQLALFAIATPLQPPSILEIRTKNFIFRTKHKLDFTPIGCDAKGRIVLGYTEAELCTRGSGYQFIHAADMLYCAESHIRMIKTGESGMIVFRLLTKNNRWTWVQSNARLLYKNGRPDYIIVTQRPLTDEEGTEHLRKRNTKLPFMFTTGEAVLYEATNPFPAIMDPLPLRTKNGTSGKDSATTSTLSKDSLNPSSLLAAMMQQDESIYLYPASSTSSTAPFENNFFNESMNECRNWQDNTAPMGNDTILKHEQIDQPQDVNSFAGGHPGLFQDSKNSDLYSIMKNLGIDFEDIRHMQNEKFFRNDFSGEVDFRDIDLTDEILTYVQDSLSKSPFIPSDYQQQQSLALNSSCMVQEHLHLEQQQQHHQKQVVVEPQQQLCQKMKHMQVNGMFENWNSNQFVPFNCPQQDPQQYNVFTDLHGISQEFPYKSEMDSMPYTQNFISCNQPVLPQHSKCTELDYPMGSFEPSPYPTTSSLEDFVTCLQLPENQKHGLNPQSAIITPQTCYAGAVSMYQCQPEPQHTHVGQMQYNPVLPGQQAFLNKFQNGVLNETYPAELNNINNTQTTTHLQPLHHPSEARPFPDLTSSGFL
MC4R antagonist: human MC4R antagonism in cAMP assay. inhibition, % at 6.5 µM. MC4R-expressing cells, MTII-stimulated cAMP, LANCE TR-FRET. hit rate 0.48% among 360,000;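 active = inhibition above its plate's cutoff, the mean of tested wells on that plate plus 3 SD, cut at about 29% in these data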;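 also: 0% = Melanotan II alone and 100% = Melanotan II plus saturating MCL0020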
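Assay system: human MC4R-expressing U2OS cells; reagent: Melanotan II stimulation of cells; dosing: 6.5 µM single dose; timing: compound 30 min, challenge 1 h, detection 1 h; signal: TR-FRET cAMP assay; replicates: one well per compound, no replicates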
m5-HT2A agonist: activates the mouse 5-HT2A serotonin receptor; P35363; CHO-K1 mHTR2A beta-arrestin complementation, luminescence; percent of 30 µM serotonin response; activation, % at 7.6 µM; AID 624169; hit rate 0.66% among 360,000;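 active = activation above a run cutoff, the mean activation of all tested compounds plus 3 SD, cut at about 14% in these data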;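 also: 0% = plate median of compound wells and 100% = 30 µM serotonin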
MC4R ag barr: agonists of human melanocortin 4 receptor (MC4R) beta-arrestin; AID 540308; U2OS MC4R beta-arrestin complementation, luminescence; percent of melanotan II response, DMSO zero; P32245; hit rate 0.98% among 360,000; activation, % at 8.9 µM;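 active = activation above a per-plate cutoff, the mean activation of sample wells on that plate plus 3 SD, cut at about 8% in these data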
FXN GAA850 act: increases GAA850 frataxin promoter reporter activity; hit rate 0.56% among 360,000; HEK293 lucGAA850 FXN promoter luciferase reporter, 24 h; percent of 10 µM SAHA response; activation, % at 6 µM; AID 540364;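 active = activation above the average of all compounds screened plus 3 SD, cutoff fixed separately per campaign, cut at about 7.5% in these data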;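 also: 0% = DMSO wells and 100% = 10 µM SAHA wells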
MOR ag counter: counter-screen for mouse HTR2A agonists: human mu opioid receptor agonists | AID 624380 | shares compounds with m5-HT2A agonist | activation, % at 9.3 µM | hit rate 5.3% among 2,300 | U2OS OPRM1 beta-arrestin PathHunter, luminescence; DMSO 0%, DAMGO 9.3 µM 100%;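 active = mean activation above the mean of DMSO-only wells plus 3 SD, cut at about 0.5% in these data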
HTR2A ag conf: mouse HTR2A agonism confirmed. AID 624381. CHO-K1 PathHunter beta-arrestin recruitment, luminescence; DMSO 0%, 30 µM serotonin 100%. shares compounds with m5-HT2A agonist. hit rate 19% among 2,300. activation, % at 7.6 µM;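 active = mean activation across triplicates above the hit threshold derived in the original primary screen, cut at about 15% in these data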
Active calls of the source: *; x = no result given.

SMILES	AHR act	MC4R antagonist	m5-HT2A agonist	MC4R ag barr	FXN GAA850 act	MOR ag counter	HTR2A ag conf
COc1ccc(/C=C/C(=O)OCC(=O)NC2CCCC2)c(OC)c1	0	2	-2	-3	1	x	x
COCCN1C(=O)CCC1(C)C(=O)NC1CCCC1 (stereo not drawn)	x	x	5	x	x	x	x
COc1ccccc1-c1cnc2c(c1)C(=O)N([C@@H](C)CO)C[C@@H](C)[C@H](CN(C)C(=O)c1cccnc1)O2	x	0	1	0	-2	x	x
CCOC(=O)C1(Cc2cccc(Cl)c2)CCCN(C(=O)c2cc(C)n(C)n2)C1 (stereo not drawn)	1	-11	17*	-2	0	-1	-2
O=C(CNC(=O)c1ccc(C(F)(F)F)cc1)NC1CC1	-1	-1	7	-2	3	x	x
CC(=O)c1cccc(NC(=O)NC2CCCCCCC2)c1	8	21	0	-1	0	x	x
Cc1cnc(=O)[nH]c1SCC(=O)Nc1nccs1	3	2	15*	-2	0	-1	-3
COc1cccc(-c2nc(-c3cccc(C)c3)nc3cc(Cl)ccc23)c1	x	x	17*	x	x	0	-1
CS(=O)(=O)N1CCN(c2ccc(NC(=O)c3cc4ccccc4o3)cc2)CC1	-1	-3	1	1	2	x	x
OC(Cn1cnnc1)c1ccccc1 (stereo not drawn)	-1	3	17*	0	2	-1	1
COC(=O)c1cc2c(C)nn(C)c2s1	-2	4	23*	-1	1	-1	-5
CCc1ccccc1-n1nnnc1SCC(=O)Nc1cc(C)on1	1	-3	15*	2	3	0	7
CCOC(=O)Cc1c(C)nc2cc(-c3ccc(C)cc3)[nH]n2c1=O	20	0	0	-1	3	x	x
CCN(CC)S(=O)(=O)c1ccc(NC(=O)COC(=O)CNC(=O)C2CCCCC2)cc1	x	5	-7	-3	2	x	x
CCOC(=O)C1=C(N)Oc2cc(O)ccc2C1c1ccc(C)cc1 (stereo not drawn)	3	9	31*	4	3	1.1*	-1
Cc1c(C(=O)Nc2ccc(-c3nnc4n3CCCCC4)cc2)oc2ccc(Br)cc12	-5	6	18*	1	3	0	2
COc1cc2nc(=S)n3[nH]c(COc4ccccc4C)nc3c2cc1OC	35	7	3	-4	-2	x	x
CCOC1=C2[C@H](c3ccc(CC)cc3)N(S(=O)(=O)c3ccc(C)cc3)C[C@H]2C(C#N)(C#N)C(C#N)(C#N)C1	x	x	-1	x	x	x	x
CCOc1cccc2sc(N(CCN(C)C)C(=O)c3ccc(Br)s3)nc12	4	2	1	-2	-2	x	x
CCSc1nnc(NC(=O)CCCOc2ccc(C)cc2)s1	0	5	4	2	0	x	x
CC(=O)Nc1ccc(NC(=O)c2cc(-n3cnnc3)ccc2Cl)cc1	-1	-7	16*	-1	-2	0	-4
CC(C)(C)c1ccc(C(=O)NCCC(=O)N2CCCC2)cc1	23	27	6	-1	3	x	x
O=C(CNC(=O)c1ccccc1F)OCCCOC(=O)CNC(=O)c1ccccc1F	-1	10	15*	-2	0	0	2
O=C(CNC(=O)c1ccc(F)cc1)N/N=C/c1cccnc1	3	3	2	1	-1	x	x
CN1CCN(C(=O)CN2C(=O)COc3ccc(S(=O)(=O)N4CCOCC4)cc32)CC1	-1	-2	18*	-3	2	-1	12
SMILES	AHR act	MC4R antagonist	m5-HT2A agonist	MC4R ag barr	FXN GAA850 act	MOR ag counter	HTR2A ag conf
CCCCn1c(N)c(N(C(=O)CSc2nnnn2-c2ccccc2C)C2CCCC2)c(=O)[nH]c1=O	x	3	4	-4	-2	x	x
CN(Cc1ccccc1F)c1cc2c(c3c1ccn3C)C1CCC2C1 (stereo not drawn)	x	x	2	x	x	x	x
CCC(c1nnnn1C(C)(C)C)N1CCN(C/C=C/c2ccccc2)CC1 (stereo not drawn)	x	x	15*	x	x	0	38*
CCOc1cc(CN2CCN(C(=O)c3ccco3)CC2)ccc1OC	1	2	18*	2	2	-1	71*
COc1ccccc1N1CCN(C(=O)c2cccc(NC3=NC4CS(=O)(=O)CC4S3)c2)CC1 (stereo not drawn)	6	1	24*	0	2	-1	-3
CC(C)C(NC(=O)c1ccc(C(C)(C)C)cc1)C(=O)N1CCCC1 (stereo not drawn)	1	0	-9	1	2	x	x
C/C(=N/NC(=O)CNC(=O)COc1ccccc1)c1ccc(Cl)cc1	10	-4	16*	-3	1	-1	-6
COc1ccc(NC(=O)CSCC(=O)Nc2cc(Cl)ccc2N2CCOCC2)cc1	4	6	-2	-2	1	x	x
O=C(O)CSc1c(-c2cccs2)[nH]c2ccccc12	21	21	16*	0	-1	0	8
Cc1ccccc1NC(=O)NC1(C(=O)NCc2ccco2)CCCCC1	-1	9	-2	-1	1	x	x
COc1cccc(/C=N/NC(=O)c2cc3c(OC)c(OC)ccc3[nH]2)c1OC	x	-15	-3	-3	-6	x	x
COc1ccc(N2CCN(C(=O)COC(=O)c3ccco3)CC2)cc1	0	-2	15*	0	-1	0	-1
CC(OCC(O)CNCC1COc2ccccc2O1)c1ccc(Cl)cc1 (stereo not drawn)	-1	9	-2	2	-2	x	x
Cc1ccsc1C(=O)OCC(=O)NCC1CCCO1 (stereo not drawn)	-2	-7	18*	-2	2	-1	-2
CCc1nn2c(=O)cc(COC(=O)c3cc(Cl)c(OC)c(OC)c3)nc2s1	0	1	17*	-3	0	0	-3
COC(=O)c1sc(NC(=O)c2ccco2)c(C#N)c1C	4	6	-3	-1	-1	x	x
COc1ccc(CC(=O)OCC(=O)NC2CCCCC2)cc1OC	-1	1	20*	-2	2	0	-2
CCC(=O)N1c2ccc(S(=O)(=O)N3CCCC3)cc2CC1C (stereo not drawn)	0	6	15*	-2	3	0	0
CCn1c(-c2cccs2)nc2ccccc21	3	0	-5	-2	2	x	x

Screening data from PubChem.
